For 19 compounds, IC50 and CC50 results are on record in ChEMBL document CHEMBL3352236, “Discovery and molecular modeling of novel 1-indolyl acetate--5-nitroimidazole targeting tubulin polymerization as antiproliferative agents” (Eur J Med Chem, 2014).

Data set [1] relates to A549. In words: Antiproliferative activity against human A549 cells after 24 to 48 hrs by CKK8 assay. The format is functional, cell-based. Put shortly: (§1)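 CCK-8 assay. 1–5 × 10³ cells per well grown at 37 °C for 12 h, then exposed to rising compound concentrations in 10% FBS for 24 or 48 h. CCK-8 dye added and incubated 1–2 h at 37 °C, […]. Percent inhibition or IC50 taken relative to DMSO-treated control wells.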

In data set [2] the test system is HeLa. In words: Antiproliferative activity against human HeLa cells after 24 to 48 hrs by CKK8 assay. It counts as functional, cell-based. Put shortly:
as §1

The test system of data set [3] is U-251. Put plainly: Antiproliferative activity against human U251 cells after 24 to 48 hrs by CKK8 assay. It counts as functional, cell-based. In short, it runs like this:
as §1

The nature of data set [4]: Cytotoxicity against human macrophages assessed as reduction in cell viability after 24 hrs by MTT assay. It counts as cell-based, Macrophage. In short, it runs like this: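 Human macrophages at 5*10⁵ cells per well treated with a range of compound concentrations for 24 h at 37 °C, 5% CO₂. MTT (4 mg/mL) added and left 4 h, then centrifugation at 1200 rcf for 5 min and formazan dissolved in DMSO. Absorbance read at 570 nm. Triplicate wells, assay run three times, mean CC50 (50% viability loss) ± SD reported.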
On the technique in general: Formazan colour is commonly taken as a measure of viable cells.

Data set [5] addresses Tubulin (Bos taurus, UniProt Q6B856+Q862L2+Q862F3). Put plainly: Inhibition of bovine brain tubulin preincubated for 20 mins by turbidimetry.

Structures are written as SMILES.

The term IC50 denotes the concentration that gives 50% inhibition. The low end stands for greater potency, the high end for weaker potency. The term CC50 denotes the concentration at which the toxic effect on the cells reaches its halfway point. Consider `O=C(OCCn1c([N+](=O)[O-])cnc1/C=C/c1ccc(Cl)cc1)c1c[nH]c2ccccc12`, for which the IC50 in data set [1] is 4.51 µM; in data set [2] it was 3.77 µM; in data set [3], 3.23 µM; in data set [5], 98.8 µM. Besides, the CC50 at 24 h in data set [4] is 104 µM.

`O=C(OCCn1c([N+](=O)[O-])cnc1/C=C/c1ccccc1Cl)c1c[nH]c2ccccc12`: the IC50 worked out at 4.24 µM in data set [1], 3.1 µM in data set [2], 2.98 µM in data set [3] and 71.2 µM in data set [5]. The CC50 at 24 h in data set [4] was 132 µM.

For the compound `O=C(OCCn1c([N+](=O)[O-])cnc1/C=C/c1cccc(Cl)c1)c1c[nH]c2ccccc12`, the IC50 in data set [1] turned out to be 5.02 µM; in data set [2] it was 4.21 µM; in data set [3], 4.08 µM; in data set [5] it was 103 µM. The CC50 at 24 h in data set [4] was found to be 156 µM.

Take `O=C(OCCn1c([N+](=O)[O-])cnc1/C=C\c1ccccc1Br)c1c[nH]c2ccccc12`: the IC50 in data set [1] worked out at 5.11 µM; in data set [2], 4.12 µM; in data set [3] it was 3.09 µM; in data set [5] it was 112.2 µM. Also, the CC50 at 24 h in data set [4] was 145 µM.

On to `O=C(OCCn1c([N+](=O)[O-])cnc1/C=C\c1cccc(Br)c1)c1c[nH]c2ccccc12`, for which the IC50 in data set [1] came to 6.03 µM; in data set [2], 4.81 µM; in data set [3] it was 3.87 µM; in data set [5], 162 µM. In data set [4], the CC50 at 24 h stood at 164 µM.

For the compound `O=C(OCCn1c([N+](=O)[O-])cnc1/C=C\c1ccc(Br)cc1)c1c[nH]c2ccccc12`, the IC50 in data set [1] turned out to be 5.55 µM; in data set [2], 4.8 µM; in data set [3], 3.89 µM; in data set [5] it was 123.3 µM. The CC50 at 24 h in data set [4] worked out at 98 µM.

Turning to `O=C(OCCn1c([N+](=O)[O-])cnc1/C=C\c1ccccc1[N+](=O)[O-])c1c[nH]c2ccccc12`, the IC50 in data set [1] turned out to be 2.12 µM; in data set [2] it was 1.24 µM; in data set [3] it was 1.11 µM; in data set [5], 6.3 µM. For the same compound, the CC50 at 24 h in data set [4] came to 109 µM.

Consider `O=C(OCCn1c([N+](=O)[O-])cnc1/C=C\c1cccc([N+](=O)[O-])c1)c1c[nH]c2ccccc12`, for which the IC50 in data set [1] turned out to be 2.86 µM; in data set [2], 2.01 µM; in data set [3], 2.81 µM; in data set [5] it was 19.5 µM. Moreover, in data set [4], the CC50 at 24 h was 123 µM.

`O=C(OCCn1c([N+](=O)[O-])cnc1/C=C\c1ccc([N+](=O)[O-])cc1)c1c[nH]c2ccccc12`: the IC50 was 2.01 µM in data set [1], 1.79 µM in data set [2], 2.03 µM in data set [3] and 6.9 µM in data set [5]. In addition, in data set [4], the 50% cytotoxic concentration (CC50) at 24 h turned out to be 200 µM.

Turning to `Cc1ccccc1/C=C\c1ncc([N+](=O)[O-])n1CCOC(=O)c1c[nH]c2ccccc12`, the IC50 in data set [1] came out at 4.02 µM; in data set [2] it was 4.43 µM; in data set [3] it was 2.79 µM; in data set [5], 67.2 µM. Besides, the CC50 at 24 h in data set [4] was found to be 202 µM.

On to `Cc1cccc(/C=C\c2ncc([N+](=O)[O-])n2CCOC(=O)c2c[nH]c3ccccc23)c1`, for which the IC50 in data set [1] came to 4.32 µM; in data set [2], 3.77 µM; in data set [3] it was 3.02 µM; in data set [5] it was 75.3 µM. The cytotoxic concentration (CC50) at 24 h in data set [4] was 154 µM.

In the case of `Cc1ccc(/C=C\c2ncc([N+](=O)[O-])n2CCOC(=O)c2c[nH]c3ccccc23)cc1`, the IC50 in data set [1] came to 3.88 µM; in data set [2], 2.28 µM; in data set [3] it was 3.11 µM; in data set [5] it was 45.2 µM. Further, in data set [4], the CC50 at 24 h is 123 µM.

In the case of `COc1ccccc1/C=C\c1ncc([N+](=O)[O-])n1CCOC(=O)c1c[nH]c2ccccc12`, the IC50 in data set [1] was 3.11 µM; in data set [2] it was 3.23 µM; in data set [3] it was 4.09 µM; in data set [5] it was 21.4 µM. The CC50 at 24 h in data set [4] stood at 77 µM.

`COc1cccc(/C=C\c2ncc([N+](=O)[O-])n2CCOC(=O)c2c[nH]c3ccccc23)c1`: the 50% inhibitory concentration (IC50) in data set [1] amounted to 4.09 µM; in data set [2], 4.01 µM; in data set [3], 2.76 µM; in data set [5], 67.7 µM. The CC50 at 24 h in data set [4] amounted to 89 µM.

In the case of `COc1ccc(/C=C\c2ncc([N+](=O)[O-])n2CCOC(=O)c2c[nH]c3ccccc23)cc1`, the IC50 in data set [1] is 3.97 µM; in data set [2], 3.88 µM; in data set [3] it was 3.07 µM; in data set [5] it was 50.3 µM. For the same compound, the CC50 at 24 h in data set [4] was found to be 106 µM.

As for `O=C(OCCn1c([N+](=O)[O-])cnc1/C=C\c1ccc(Cl)cc1Cl)c1c[nH]c2ccccc12`, the IC50 in data set [1] was 2 µM; in data set [2], 1.05 µM; in data set [3], 0.87 µM; in data set [5], 2.4 µM. Moreover, in data set [4], the CC50 at 24 h came to 287 µM.

For the compound `O=C(OCCn1c([N+](=O)[O-])cnc1/C=C\c1cccc2ccccc12)c1c[nH]c2ccccc12`, the IC50 in data set [1] was found to be 7.02 µM; in data set [2] it was 10.1 µM; in data set [3] it was 12.8 µM; in data set [5], 186.5 µM. The CC50 at 24 h in data set [4] worked out at 158 µM.

As for `O=C(OCCn1c([N+](=O)[O-])cnc1/C=C\c1ccccc1)c1c[nH]c2ccccc12`, the IC50 in data set [1] is 8.43 µM; in data set [2] it was 13.6 µM; in data set [3], 16.9 µM; in data set [5], 204.1 µM. Moreover, the CC50 at 24 h in data set [4] came to 105 µM.

Take `COc1ccc(/C=C\c2cc(OC)c(OC)c(OC)c2)cc1O` [COMBRETASTATIN A4]: the figures for the IC50 in data set [1], in data set [2] and in data set [3] were 2.79 µM, 1.44 µM and 0.54 µM, respectively.
